As usually defined, the Km is the concentration of substrate that gives half-maximal velocity. The term kcat denotes the maximal rate divided by the concentration of active sites.

Where only a bound is given, the exact number is not on record here.

Results on 13 molecules are retold here after ChEMBL document CHEMBL2417383, “Assay platform for clinically relevant metallo-β-lactamases” (J Med Chem, 2013).

The nature of data set [1]: Inhibition of recombinant SPM-1 (unknown origin) expressed in Escherichia coli BL21 (DE3) cells using FC4 as substrate assessed as residual activity at 1 mM preincubated for 10 mins prior to substrate addition by fluorescence-based assay relative to control. In short, it runs like this:
(§1)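 Mature SPM-1, E. coli codon-optimized, with N-terminal His6 tag cleavable by 3C protease, was expressed from pOPINF in E. coli BL21(DE3) pLysS in 2TY and purified to >95%. […] Fluorescence was read at λex 380/λem 460 nm and residual activity calculated.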

Data set [2] relates to BL21-DE3. The data set is described as follows: Inhibition of recombinant SPM-1 (unknown origin) expressed in Escherichia coli BL21 (DE3) cells using FC4 as substrate assessed as residual activity at 200 uM preincubated for 10 mins prior to substrate addition by fluorescence-based assay relative to control. In short, it runs like this: as §1
The subject of data set [3] is BL21-DE3.
For data set [4], the system named is BL21-DE3. The source holds these as a separate data set.
Data set [5] has as its system BL21-DE3. The source holds these as a separate data set.
Data set [6] deals with BL21-DE3. The source holds these as a separate data set.
Data set [7] has as its system BL21-DE3. The source holds these as a separate data set.
A short description of data set [8]: Chemical stability of the compound in aqueous solution. The format is physicochemical. The note with it: buffer. In short, it runs like this: (§2)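 Substrate autohydrolysis was followed in aqueous assay buffer at room temperature over time, up to at least 8 h.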
Data set [9] can be described thus: Chemical stability of the compound in buffer assessed as compound hydrolysis after 8 hrs. Type of data set: physicochemical. In short, it runs like this:
as §2

With `CC(C)C[C@H](NC(=O)c1nc(Cl)c2ccccc2c1O)C(=O)O`, the Activity in data set [1] was under 5%; with BL21-DE3 [2] it was 26%.

Take `O=C(O)CC[C@H](NC(=O)c1nc(Cl)c2ccccc2c1O)C(=O)O`: the Activity in data set [1] is under 5%.

Regarding `O=C(O)CC[C@@H](NC(=O)c1nc(Cl)c2ccccc2c1O)C(=O)O`, the Activity in [1] was under 5%.

Regarding `O=C(Cc1cccs1)N[C@@H]1C(=O)N2C(C(=O)O)=C(/C=C/c3ccc([N+](=O)[O-])cc3[N+](=O)[O-])CS[C@H]12`, the Michaelis-Menten constant (Km) with BL21-DE3 [3] came to 16 µM; in the data set with BL21-DE3 [4] it was 8.8 µM; in the data set on BL21-DE3 [5], 7.2 µM; in the data set with BL21-DE3 [6] it was 55.7 µM; in the data set with BL21-DE3 [7] it was 8.1 µM. Further, the catalytic constant (kcat) turned out to be 0.7 s⁻¹ in the data set on BL21-DE3 [3]; 25.3 s⁻¹ in the data set on BL21-DE3 [4]; 226 s⁻¹ in the data set on BL21-DE3 [5]; 2790 s⁻¹ with BL21-DE3 [6]; 14.9 s⁻¹ in the data set with BL21-DE3 [7].

`O=C(N[C@H](Cc1c[nH]c2ccccc12)C(=O)O)c1nc(Cl)c2ccccc2c1O`: the Activity in [1] was under 5%.

Regarding `O=C(Cc1ccccc1)N[C@@H]1C(=O)N2C(C(=O)O)=C(COc3ccc4ccc(=O)oc4c3)C[S+]([O-])[C@H]12` (stereo partly specified), the Stability entry in data set [8] and in [9] was “Stable” throughout.

Consider `CC(C)C[C@@H](NC(=O)c1nc(Cl)c2ccccc2c1O)C(=O)O`, for which the Activity in [1] was under 5%; in the data set on BL21-DE3 [2], 32%.

Regarding `O=C(N[C@@H](Cc1c[nH]c2ccccc12)C(=O)O)c1nc(Cl)c2ccccc2c1O`, the Activity in data set [1] was under 5%.

Turning to `CC(C)[C@@H](NC(=O)c1nc(Cl)c2ccccc2c1O)C(=O)O`, in data set [1], the Activity turned out to be 16%.

With `O=C(O)C[C@@H](NC(=O)c1nc(Cl)c2ccccc2c1O)C(=O)O`, the Activity in data set [1] is under 5%.

Take `O=C(O)C[C@H](NC(=O)c1nc(Cl)c2ccccc2c1O)C(=O)O`: the Activity in [1] was under 5%.

As for `CC(C)[C@H](NC(=O)c1nc(Cl)c2ccccc2c1O)C(=O)O`, the Activity in [1] was 16%.

On to `O=C(Cc1ccccc1)N[C@@H]1C(=O)N2C(C(=O)O)=C(COc3ccc4ccc(=O)oc4c3)CS(=O)(=O)[C@H]12`, for which the Stability result in [8] and in data set [9] was “Stable” in each case.
